Assay results from paper PMC3625964 (Journal of medicinal chemistry, 2013).
Marks after values point to notes of the source that are not given here.

Legend:
[1] = molecular target: T1, human factor XIa (Homo sapiens, UniProt P03951); assay: Direct inhibition of FXIa, chromogenic substrate; type: biochemical
[2] = molecular target: FXIa-DEGR (Homo sapiens, UniProt P03951); assay: Fluorescence titration of active site labeled FXIa; type: binding; details: 250 nM FXIa-DEGR, pH 7.4, 37 °C; for ΔFMAX: 547 nm
Chain of FXIa-DEGR (P03951 388-625 limits assumed): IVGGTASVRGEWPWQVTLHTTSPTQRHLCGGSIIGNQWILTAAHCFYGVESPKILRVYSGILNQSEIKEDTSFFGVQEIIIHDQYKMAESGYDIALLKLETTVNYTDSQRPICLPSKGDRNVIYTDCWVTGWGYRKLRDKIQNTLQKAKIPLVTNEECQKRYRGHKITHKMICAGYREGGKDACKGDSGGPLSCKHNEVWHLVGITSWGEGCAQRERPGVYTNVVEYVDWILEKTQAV
Chain of FXIa-DEGR (P03951 19-387 partner limits assumed): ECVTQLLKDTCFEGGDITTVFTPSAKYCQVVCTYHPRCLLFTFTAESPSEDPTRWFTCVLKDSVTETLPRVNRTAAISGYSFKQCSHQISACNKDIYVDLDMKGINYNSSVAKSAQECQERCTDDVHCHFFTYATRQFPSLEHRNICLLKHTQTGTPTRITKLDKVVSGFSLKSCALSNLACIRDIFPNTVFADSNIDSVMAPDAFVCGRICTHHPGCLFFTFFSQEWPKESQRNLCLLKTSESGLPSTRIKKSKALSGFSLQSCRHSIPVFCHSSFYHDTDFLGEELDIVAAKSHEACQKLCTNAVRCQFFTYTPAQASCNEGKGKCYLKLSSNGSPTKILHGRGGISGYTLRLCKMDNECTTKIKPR
How it was run: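 Plasma-derived human FXIa with a dansyl active-site label (FXIa-DEGR, 250 nM) in 50 mM Tris-HCl pH 7.4, 150 mM NaCl, 0.1% PEG8000 at 37 °C was titrated with aliquots of test compound in the same buffer. Emission at 547 nm (excitation 345 nm) was tracked. Hill-equation fits gave KD,app, n and ΔFMAX. At least two runs were done.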

[3] = test system: human plasma; assay: Activated partial thromboplastin time; type: biochemical
How it was run: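 Citrated pooled normal human plasma was mixed with test compound and prewarmed APTT reagent (0.2% ellagic acid) and incubated 4 min at 37 °C. Clotting was started with prewarmed 25 mM CaCl2, and clot time was read on a fibrometer. Runs were in duplicate. A quadratic trend line of clot time versus concentration gave the concentration doubling clotting time.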

[4] = test system: human plasma; assay: Prothrombin time; type: biochemical
How it was run: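 One-stage recalcification assay. Test compound was brought up in citrated pooled normal human plasma and held 30 s at 37 °C. Prewarmed reconstituted thromboplastin-D was added, and clot time was read on a fibrometer. Runs were in duplicate and the mean of two is reported. A quadratic trend line gave the concentration needed to double clotting time.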

[5] = molecular target: T1, human factor XIa; assay: Michaelis-Menten kinetics of S2366 hydrolysis by FXIa in presence of 14S; type: biochemical
[6] = molecular target: FXIa-CD (Homo sapiens, UniProt P03951, C500S); assay: Inhibition of recombinant wild type FXIa catalytic domain; type: biochemical; details: catalytic domain alone
Chain of FXIa-CD (P03951 388-625 C500S): as the sequence (P03951 388-625 limits assumed) above, with C113S counted along it
How it was run: (§1)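 Human FXI cDNA with Cys362Ser/Cys482Ser, so the catalytic domain separates from the heavy chain, carried alanine substitutions at 170-helix residues (single or combined). It was stably expressed in HEK-293 with serum-free medium and purified on anti-FXI 1G5.12 affinity. It was activated with 5 μg/ml FXIIa at 37 °C, and the catalytic domain was isolated on 1G5.12. Dose-response used S2366 hydrolysis in 50 mM Tris-HCl pH 7.4, 150 mM NaCl, 0.1% PEG8000, 0.02% Tween80 at 37 °C, with logistic fits.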

[7] = test system: Lys529Ala,Arg530Ala,Arg532Ala FXIa-CD; assay: Inhibition of FXIa-CD triple mutant; type: biochemical, human; details: Arg532Ala vs FXIa-CD
How it was run: as §1

[8] = molecular target: Lys535Ala FXIa-CD (Homo sapiens, UniProt P03951, C500S/K553A); assay: Inhibition of Lys535Ala FXIa-CD mutant; type: biochemical
Chain of Lys535Ala FXIa-CD (P03951 388-625 C500S/K553A): as the sequence (P03951 388-625 limits assumed) above, with C113S, K166A counted along it
How it was run: as §1

[9] = molecular target: Lys539Ala FXIa-CD (Homo sapiens, UniProt P03951, C500S/K557A); assay: Inhibition of Lys539Ala FXIa-CD mutant; type: biochemical
Chain of Lys539Ala FXIa-CD (P03951 388-625 C500S/K557A): as the sequence (P03951 388-625 limits assumed) above, with C113S, K170A counted along it
How it was run: as §1

[10] = molecular target: FXIa–CD containing Lys529Ala,Arg530Ala,Arg532Ala triple mutations (Homo sapiens, UniProt P03951, C500S/K547A/R548A/R550A); assay: Polybrene competition, S2366 hydrolysis, FXIa-CD triple mutant; type: biochemical; details: 30 μM polybrene
Chain of FXIa–CD containing Lys529Ala,Arg530Ala,Arg532Ala triple mutations (P03951 388-625 C500S/K547A/R548A/R550A): as the sequence (P03951 388-625 limits assumed) above, with C113S, K160A, R161A, R163A counted along it
How it was run: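 Recombinant FXIa catalytic domain bearing Lys529Ala/Arg530Ala/Arg532Ala (HEK-293 expressed, affinity purified, FXIIa-activated) was tested alongside full-length FXIa and wild-type catalytic domain. Proteolytic activity was measured by S2366 hydrolysis in the presence of 30 μM polybrene and 3 μM test compound.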

T1 sequence (P03951 388-625 limits assumed): as the sequence (P03951 388-625 limits assumed) above
T1 sequence (P03951 19-387 partner limits assumed): as the sequence (P03951 19-387 partner limits assumed) above

| SMILES | Hill coefficient n [2] | ΔFMAX [2] | prolongation of APTT [3] | activity in the PT assay ([4]; human plasma) | also measured |
| --- | --- | --- | --- | --- | --- |
| CC(=O)Oc1cccc(-c2nc3ccccc3c(=O)n2Cc2cn(CCCCn3c(-c4cccc(OS(=O)(=O)O)c4)nc4ccccc4c3=O)nn2)c1 [Inhibitor 7S] |  |  |  |  | inhibition of factor XIa (in words) ([1]; pH 7.4, 37 °C): inactive |
| O=c1c2ccccc2nc(-c2ccc(OS(=O)(=O)O)cc2)n1CCCCn1cc(Cn2c(-c3ccc(OS(=O)(=O)O)cc3)nc3ccccc3c2=O)nn1 [Inhibitor 13S] | 7.9 ± 1.9 | 66 ± 2 ^b % | dose-dependent prolongation | reasonable dose-dependent prolongation of clotting time | 2-fold increase in PT (concentration) ([4]; human plasma, calculated from trend line): about 1.12 mM |
| O=c1c2ccccc2nc(-c2cccc(OS(=O)(=O)O)c2)n1CCCCn1cc(Cn2c(-c3ccc(OS(=O)(=O)O)cc3)nc3ccccc3c2=O)nn1 [Inhibitor 14S] | 9.0 ± 1.1 | 57 ± 2% |  |  | mechanism of factor XIa inhibition [5]: non-competitive; VMAX of substrate hydrolysis ([5]; 135 μM 14S, pH 7.4, 37 °C): 5.1±0.5 mAU/min |
| O=c1c2ccccc2nc(-c2ccc(OS(=O)(=O)O)cc2)n1Cc1cn(CCn2cc(Cn3c(-c4ccc(OS(=O)(=O)O)cc4)nc4ccccc4c3=O)nn2)nn1 [Inhibitor 28S] |  |  |  |  | IC50 [1]: < 100 µM; fold less potent than 15S ([1]; versus 15S): approximately 6 fold |

Now from value to molecule, other results behind:

| Hill coefficient n [2] | ΔFMAX [2] | SMILES | prolongation of APTT [3] | activity in the PT assay ([4]; human plasma) | also measured |
| --- | --- | --- | --- | --- | --- |
| 6.8 ± 2.7 | 72 ± 2% | O=c1c2ccccc2nc(-c2ccc(OS(=O)(=O)O)cc2)n1CCCCCn1cc(Cn2c(-c3ccc(OS(=O)(=O)O)cc3)nc3ccccc3c2=O)nn1 [Inhibitor 15S] | dose-dependent prolongation | much less active |  |
| 6.4 ± 2.0 | 90 ± 3% | O=c1c2ccccc2nc(-c2ccc(OS(=O)(=O)O)cc2)n1CCCCCCn1cc(Cn2c(-c3ccc(OS(=O)(=O)O)cc3)nc3ccccc3c2=O)nn1 [Inhibitor 16S] | dose-dependent prolongation | much less active | 2 × PT (concentration to double clotting time) ([4]; citrated human plasma): >2000 µM; inhibition of FXIa-CD compared with wild-type enzyme [6]: as potently as the wild-type enzyme; reduction in potency [7]: approximately 5 fold; change in IC50 from wild-type FXIa-CD [8]: no change in IC50; change in IC50 from wild-type FXIa-CD [9]: no change in IC50; loss in inhibition by addition of polybrene [10]: 1.45 fold |
